# PvdQ acylase – P. aeruginosa PvdQ acylase inhibition; purified PvdQ acylase, fluorescence plate reader; inhibition, % at 10 µM; actives 0.063% (n = 340,000); AID 488965; in the data active = inhibition above about 30%, passing the limit was not always enough
# CDK5 inh – blocks human CDK5/p35 kinase activity; AID 488839; inhibition, % at 10 µM; actives 0.01% (n = 330,000); Recombinant CDK5/p35, ADP-Glo luminescence, 60 min;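 active = highest replicate inhibition of at least 50% and at least 75% of replicates reaching 50%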
# Target sequence (Q00535 whole entry, looked up): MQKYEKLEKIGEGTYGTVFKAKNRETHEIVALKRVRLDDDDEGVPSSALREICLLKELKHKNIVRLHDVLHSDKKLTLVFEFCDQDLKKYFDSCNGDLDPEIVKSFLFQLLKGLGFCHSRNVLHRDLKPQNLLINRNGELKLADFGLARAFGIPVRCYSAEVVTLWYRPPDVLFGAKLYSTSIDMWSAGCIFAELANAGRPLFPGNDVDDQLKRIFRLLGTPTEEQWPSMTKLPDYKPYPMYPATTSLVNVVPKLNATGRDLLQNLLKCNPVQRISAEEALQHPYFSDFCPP
# Target sequence (Q15078 whole entry, looked up): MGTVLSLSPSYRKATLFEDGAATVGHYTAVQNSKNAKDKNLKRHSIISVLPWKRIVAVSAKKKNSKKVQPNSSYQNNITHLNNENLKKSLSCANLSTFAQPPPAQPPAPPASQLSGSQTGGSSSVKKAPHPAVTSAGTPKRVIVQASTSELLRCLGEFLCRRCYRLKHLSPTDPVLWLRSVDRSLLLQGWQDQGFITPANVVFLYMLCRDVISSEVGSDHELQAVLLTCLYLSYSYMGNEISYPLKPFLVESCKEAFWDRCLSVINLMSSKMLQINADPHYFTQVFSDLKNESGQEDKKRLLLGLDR
# Dyrk1A ADPGlo – blocks rat Dyrk1A kinase activity | inhibition, % at 12.5 µM | actives 0.43% (n = 310,000) | ADP-Glo luminescence, NFATc1 peptide | AID 504441; in the data active = inhibition above about 50%
# CAL PDZ FP-1 – blocks peptide binding to human CAL PDZ domain. Q9HD26. purified CAL PDZ, TMR-peptide fluorescence polarization, 1 h. inhibition, % at 20 µM. actives 0.02% (n = 330,000);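 active = highest replicate inhibition of at least 40%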
#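 Test system: tagged CAL PDZ domain / Buffer or medium: sodium phosphate/NaCl buffer pH 7.4 with TCEP, IgG, Thesit / Reagent: TMR-labelled reporter peptide T*-PRC34 bound in PDZ groove / Compound dosing: single point, 20 µM / Schedule: 1 h incubation at room temperature before polarization reading / Technique: fluorescence polarization (mP) / Benchmarks: unlabelled peptide, DMSO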
# CAL PDZ FP-2 – blocks peptide binding to the human CAL PDZ domain; Q9HD26; purified CAL PDZ, TMR-peptide fluorescence polarization, 1 h; inhibition, % at 24.9 µM; actives 0.92% (n = 300,000);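 active = mean inhibition of at least 30% with at least half of replicates also reaching 30%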
# Tb MetRS inh – blocks T. brucei methionyl-tRNA synthetase activity; AID 624268; purified T. brucei MetRS, ATP depletion, Kinase-Glo luminescence; actives 0.4% (n = 360,000); inhibition, % at 11.9 µM;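 active = inhibition above a per-plate cutoff of the control wells' mean inhibition plus 3 SD, cut at about 5.5% in these data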
#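 technique = Kinase-Glo luminescence, ATP depletion format | system = purified MetRS (methionyl-tRNA synthetase) enzyme from Trypanosoma brucei | timing = 15 min preincubation, 2 h reaction, all 25 °C | evaluation = percent inhibition versus plate control medians | dosing = single dose, 11.9 µM final nominal, 0.9% final DMSO | also added = substrates ATP, L-methionine and bulk Escherichia coli tRNA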
# Tb MetRS conf – confirmation of Trypanosoma brucei MetRS inhibitors; shares compounds with Tb MetRS inh; T. brucei MetRS enzyme, luminescence (ATP depletion); inhibition, % at 11.9 µM; actives 93% (n = 1,400); in the data active = inhibition above about 7%
# Jurkat cytotox – counter-screen for T. brucei MetRS inhibitors: Jurkat cell cytotoxicity; inhibition, % at 8.3 µM; Jurkat cells viability, ATP luminescence; AID 624413; actives 12% (n = 1,400); shares compounds with Tb MetRS inh; in the data active = inhibition above about 15%
# Tb MetRS inh FP – orthogonal test for Trypanosoma brucei MetRS inhibitors | shares compounds with Tb MetRS inh | purified T. brucei MetRS, fluorescence polarization | inhibition, % at 11.9 µM | actives 44% (n = 1,400) | AID 651607; in the data active = inhibition above about 17%
# Hits are given with their value; n = inactive; x = no result shown. Only some compounds are listed: those with a hit (about 1.4% of all), similar ones and a draw of the others.
SMILES,PvdQ acylase,CDK5 inh,Dyrk1A ADPGlo,CAL PDZ FP-1,CAL PDZ FP-2,Tb MetRS inh,Tb MetRS conf,Jurkat cytotox,Tb MetRS inh FP
NS(=O)(=O)c1ccc(CCNC(=O)C(=O)c2c[nH]c3ccccc23)cc1,n,n,n,n,n,12,26,n,n
CCN(CC)C(=O)c1ccc(Oc2ccc([N+](=O)[O-])cc2Cl)cc1,n,n,n,n,n,5.9,13,n,n
Nc1c(C(=O)NCc2ccco2)c2nc3ccccc3nc2n1CCc1ccc(F)cc1,n,n,n,n,n,8.4,11.3,n,n
Cc1cccc(C(O)c2ncc(-c3ccc(F)cc3)[nH]2)c1C (stereo unspecified),x,x,x,x,x,n,x,x,x
NS(=O)(=O)c1ccc(CCNC(=O)CCCn2c(=O)[nH]c3ccc(Br)cc3c2=O)cc1,n,n,n,n,n,14,22,n,n
O=C(Nc1ccc(F)c(Cl)c1)C1Cc2c(-c3ccccc3Oc3ccccc3)ccnc2O1 (stereo unspecified),x,x,x,x,x,n,x,x,x
COC(=O)C1=C(N)Oc2cc(C)n(Cc3cccnc3)c(=O)c2C1c1cc(OC)ccc1OC (stereo unspecified),n,n,n,n,n,39.6,6.1,n,n
CCCn1cnc2cc(NCc3cccc(OC)c3O)ccc21,n,n,n,n,x,8.4,15.2,n,n
Cc1cc(C)c(C)c(S(=O)(=O)Nc2cccc(-n3cnnn3)c2)c1C,n,n,n,n,n,7.3,17,n,n
O=C1/C(=C/c2c[nH]c3ccccc23)CCC/C1=C\c1c[nH]c2ccccc12,n,n,n,n,x,6.2,7.5,18,18
COCCNc1ncnc2c1[nH]c1ccccc12,n,n,n,n,x,59.0,77.0,n,42.0
COc1ccc(NC(=O)c2cc(C3CCCCN3C(=O)c3cc(OC)c(C)c(OC)c3)on2)c(C)c1 (stereo unspecified),x,x,x,x,x,n,x,x,x
CCN1C(=O)[C@H]2[C@@H](c3ccc(C)cc3)N[C@]3(CCCN(Cc4ccc(Cl)cc4)C3=O)[C@H]2C1=O,x,x,x,x,x,n,x,x,x
Cc1ccc(N=Cc2nc(-c3ccc(C)cc3)oc2O)cc1,n,n,n,n,n,n,x,x,x
CCCCCCC(=O)N(O)C1CC(=O)N(c2ccc(C)cc2)C1=O (stereo unspecified),n,n,n,n,x,n,x,x,x
COc1ccc(-c2nnc(SC(C(=O)c3c[nH]c4ccccc34)c3ccccc3)n2N)cc1OC (stereo unspecified),n,n,n,n,n,16,28,n,18
OCCCNc1ncnc2c1[nH]c1ccccc12,n,n,n,n,x,22.1,38.8,n,22.7
CCCCN(C(=O)c1c(CC)noc1C)c1c(N)n(CC(C)C)c(=O)[nH]c1=O,n,n,n,n,n,n,x,x,x
Nc1ncnc2nc(SCCOc3ccc(Cl)cc3)[nH]c12,n,n,n,n,n,5.7,14,n,n
CCOc1ccc(S(=O)(=O)Nc2cc(Cl)ccc2O)cc1,n,n,n,n,n,16.5,33.4,n,n
Cc1[nH]c2ccc(Cl)cc2c(=O)c1CN1CCCC1,n,n,n,n,n,45.5,48.3,n,28.3
O=C(C/C=N\OCc1ccc([N+](=O)[O-])cc1)Nc1ccccc1,n,n,n,n,n,13,31,n,n
Cc1ccc2nc(/C(C#N)=C/c3cn[nH]c3-c3ccc(F)cc3)[nH]c2c1,n,n,n,n,n,24,51,57,47
OCCCNc1ncnc2c1ncn2[C@H]1CN(Cc2ccc(Cl)cc2)C[C@@H](CO)O1,x,x,x,x,x,n,x,x,x
Cc1cccc(C)c1NC(=O)C(c1cc2ccccc2o1)N1CCN(C)CC1 (stereo unspecified),x,x,x,x,x,n,x,x,x
Fc1ccc2[nH]c3c(NCc4ccccc4)ncnc3c2c1,n,n,n,n,n,83.8,92.1,29.9,81.7
Oc1oc(-c2ccc(Br)cc2)nc1C=Nc1ccc(Br)cn1,n,n,n,n,n,8.7,65,n,32
COC(=O)CC#N,n,n,x,n,n,n,x,x,x
Oc1ccc(Cl)c(CN2CCN(c3ncc(Cc4ccccc4)cn3)CC2)c1,x,x,x,x,x,n,x,x,x

# Source: PubChem
